SIRT5 inh: sirtuin-5 (human) deacylase inhibition. Q9NXA8. 330,000 compounds, 1.1% hits. Purified SirT5, succinyl-peptide AMC, trypsin-coupled fluorescence. inhibition, % at 15 µM; in the data active = inhibition above about 15%; inconclusive = no clear call, values can overlap the other calls
MLL AF4-AF9 inh: inhibitors of human MLL-AF4/AF9 interaction | AlphaScreen, biotin-AF4 peptide binding to FLAG-AF9 | inhibition, % at 10 µM | 350,000 compounds, 0.47% hits | P42568;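 active = every replicate reaching a set inhibition limit, whatever the replicate mean, cut at about 25% in these data; inconclusive = mean inhibition reaches that limit but some replicates miss it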;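 note: 0% = plate neutral control median and 100% = total signal loss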
Target sequence (P42568 whole entry, looked up): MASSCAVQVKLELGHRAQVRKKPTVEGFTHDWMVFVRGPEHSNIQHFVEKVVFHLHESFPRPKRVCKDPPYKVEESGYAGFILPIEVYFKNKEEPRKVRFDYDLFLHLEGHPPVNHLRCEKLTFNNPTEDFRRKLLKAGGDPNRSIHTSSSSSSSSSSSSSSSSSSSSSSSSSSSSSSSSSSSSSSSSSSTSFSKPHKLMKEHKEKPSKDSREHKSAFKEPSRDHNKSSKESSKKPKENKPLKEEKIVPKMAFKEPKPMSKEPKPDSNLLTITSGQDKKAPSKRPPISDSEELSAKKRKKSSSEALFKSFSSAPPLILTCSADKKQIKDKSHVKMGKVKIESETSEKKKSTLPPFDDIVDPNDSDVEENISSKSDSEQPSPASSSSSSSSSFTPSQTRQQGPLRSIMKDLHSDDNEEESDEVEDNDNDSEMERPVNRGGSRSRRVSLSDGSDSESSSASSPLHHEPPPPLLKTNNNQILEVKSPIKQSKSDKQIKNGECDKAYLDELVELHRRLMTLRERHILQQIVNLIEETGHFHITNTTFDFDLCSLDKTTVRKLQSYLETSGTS
S100A4 MyoIIA: S100A4-myosin IIA interaction inhibition | S100A4/TAMRA-MyoIIA peptide fluorescence polarization | inhibition, % at 10.7 µM | 360,000 compounds, 0.14% hits;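 active = mean inhibition of at least 70% across replicates, with every replicate also reaching that level; inconclusive = mean inhibition reaches 70% but some replicates fall short; inactive = mean inhibition below 70%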
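System – human S100A4 monomer protein, biochemical binding assay · Buffer or medium – Calcium-containing HEPES buffer, pH 7.2 · Timing – 5 min between mix addition and reading · Also added – TAMRA-labelled myosin IIA heavy-chain peptide probe, 5 nM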
DENV2 CPE: protects cells from dengue virus 2 cytopathic effect. DENV2-infected cells, cytopathic effect rescue, plate reader. CPE inhibition, % at 9.99 µM. 350,000 compounds, 1.7% hits. AID 651640; in the data active = CPE inhibition above about 20%, passing the limit was not always enough; inconclusive = no clear call, values can overlap the other calls; tested in BHK-21 cells;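 note: 0% = median of neutral control wells and 100% = median of positive control wells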
CaV13 ICDI inh: Disruptors of the CACNA1D IQ motif to Ca2+-dependent inactivation inhibitor domain association, primary screening, Förster resonance energy transfer in intact living … | inhibition, % at 12.3 µM | 340,000 compounds, 0.098% hits | HEK cells, CFP/YFP FRET ICDI-IQ, plate reader, 10 min; percent FRET-ratio fall versus neutral wells;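 active = mean replicate inhibition of at least 30% and at least 1% of replicates passing that level; inconclusive = only one of the two criteria is met; inactive = neither criterion is met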;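 note: 0% = median of the neutral control wells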
AlphaScreen intf: counter-screen: AlphaScreen signal interference; shares compounds with MLL AF4-AF9 inh; signal luminescence; AC50, µM (top dose mostly 12 µM), for the others: at the highest dose activity change, negative = inhibition; 530 compounds, 45% hits; AID 720494; cut-off not given, nearly all actives have AC50 up to about 14 µM
Active calls of the source: *; ? = inconclusive; · = not tested or not shown. A selection: hits, their analogues and other compounds. The true share with any hit is near 2.7%.

SMILES	SIRT5 inh	MLL AF4-AF9 inh	S100A4 MyoIIA	DENV2 CPE	CaV13 ICDI inh	AlphaScreen intf
C[C@H]1CCCCO[C@H](CN(C)Cc2ccc(Cl)c(Cl)c2)[C@@H](C)CN([C@@H](C)CO)C(=O)c2cc(NS(=O)(=O)c3ccccc3)ccc2O1	0	1	-7	-13	·	·
CCOc1ccc(NCc2cccn2-c2nnc(N3CCC(C(=O)NCCCN4CCCCC4CC)CC3)s2)cc1 (configuration not stated)	-2	38*	6	1	-5	11µM*
Cc1cccc(Nc2cc(C)c3c(O)cccc3n2)c1C	·	28*	-5	1	-6	-30%
C[C@H]1CN([C@@H](C)CO)S(=O)(=O)c2ccc(C#CC3CCCC3)cc2O[C@@H]1CN(C)C	2	6	8	-6	·	·
O=C(C[C@@H]1C[C@H]2c3cc(NC(=O)NC4CCCCC4)ccc3O[C@H]2[C@@H](CO)O1)NCCc1ccccc1	-11	-1	-6	?	·	·
O=C(C[C@H]1CC[C@@H]2[C@H](COC[C@@H](O)CN2S(=O)(=O)c2ccccc2)O1)NCC1CCCCC1	100*	39*	-29	1	·	-18%
COc1ccc(N2CCC(CNC(=S)Nc3ccc(C)cc3C)C2)cc1 (configuration not stated)	-8	?	-10	-2	-2	-14%
Cc1ccccc1S(=O)(=O)N1CC[C@@H]2[C@H]1c1cc(-c3ccc(F)cc3)ccc1N(C)[C@H]2CO	15	2	-10	1	·	·
COc1ccc(-c2cc(NC=O)c3ncc(-c4cccc(C(=O)NCCN(C)C)c4)n3c2)cc1	-2	26*	-4	-1	-5	-25%
CN1\C(=C/C=C/C=C/C=[N+](C)C)C(C)(C)c2ccccc21	2	41*	3	3	-26	9.8µM*
N#Cc1nc(-c2cccs2)oc1N1CCN(Cc2ccccc2)CC1	-4	31*	-4	·	-9	-27%
Oc1c(C(Nc2cccc(C(F)(F)F)c2)c2ccncc2)ccc2cccnc12 (configuration not stated)	0	33*	-7	-3	3	4.8µM*
CN(C)c1ccc(NC(=S)NC23CC4CC(CC(C4)C2)C3)cc1	0	44*	-5	-3	-2	-29%
Cc1cccc(C)c1N=Nc1c(C)cc(O)cc1C	3	35*	5	?	-19	10µM*
Oc1ccccc1C=NCCN1CCN(CCN=Cc2ccccc2O)C1c1ccccc1O (configuration not stated)	2	30*	0	-5	-6	13%
COc1ccc(S(=O)(=O)N2CC[C@@H]3[C@H](CO)N(C)c4ccc(-c5ccc(F)cc5)cc4[C@@H]32)cc1	5	-3	-1	-21	·	·
C[C@H](CO)N1C[C@H](C)[C@H](CN(C)S(=O)(=O)c2ccsc2)OCc2ccccc2-c2ccccc2C1=O	-2	3	12	1	·	·
CCOc1cc(N2CCOCC2)c(OCC)cc1NC(=O)c1ccc2ccccc2n1	-1	38*	0	2	0	-31%
C[C@H]1CN([C@@H](C)CO)C(=O)c2cc(C3=CCCC3)cnc2O[C@H]1CN(C)C(=O)C1CCOCC1	4	-2	13	12	·	·
O=C(C[C@@H]1CC[C@@H](NC(=O)Cc2ccccn2)[C@@H](CO)O1)NCCc1ccccc1	4	-3	4	?	·	·
CCC(=O)N(C)C[C@@H]1Oc2cc(-c3ccc(C#N)cc3)ccc2S(=O)(=O)N([C@@H](C)CO)C[C@H]1C	4	-1	21	15	·	·
CCc1nc2ccc(C(=O)NCCOc3ccc(OC)cc3)cn2c1N(C)Cc1ccc(N(C)C)cc1	-2	14	-2	-2	-6	·
C#CCOCCOCCOCCNc1nc(N2CCN(C(=O)[C@H](CCCCN)n3cc(CN)nn3)CC2)nc(N2CCN(C(=O)[C@H](CC(N)=O)n3cc(C(N)[C@H](C)CC)nn3)CC2)n1 (some centres not stated)	·	?	3	9	-3	-13%
NC(=O)c1cccc(-c2csc(C(O)c3cccc(Cl)c3)n2)c1 (configuration not stated)	·	-1	-7	4	-9	·
CC(C)CC#Cc1ccc2c(c1)O[C@H](CN(C)Cc1cncnc1)[C@H](C)CN([C@H](C)CO)S2(=O)=O	-1	8	-1	-3	·	·
SMILES	SIRT5 inh	MLL AF4-AF9 inh	S100A4 MyoIIA	DENV2 CPE	CaV13 ICDI inh	AlphaScreen intf
C/C=C/c1cccc(-c2nc(C(=O)NCc3ccncc3)cc3c2[C@H](CCO)N([S@@](=O)C(C)(C)C)C3)c1	2	-4	-11	4	·	·
CCOC(=O)c1c(-c2ccc(-c3ccccc3)cc2)csc1NC(=O)CNCCN(C)C	-7	31*	-10	17	-14	-32%
CC(C)C#Cc1ccc2c(c1)O[C@H](CN(C)C(=O)CN(C)C)[C@@H](C)CN([C@@H](C)CO)S2(=O)=O	-1	3	-4	-7	·	·
COc1cc(Nc2c3ccccc3nc3ccccc23)cc(OC)c1OC	-2	31*	-2	5	-4	13µM*
CN(CCc1ccccc1)C(=O)c1ccc(NC(=O)Cc2ccc(NC(=O)C3CCN(C(=O)C4CCCC4)CC3)cc2)cc1	1	33*	3	0	-5	2%
O=C(N[C@H]1C=C[C@@H](CC(=O)N2CCC(Cc3ccccc3)CC2)O[C@H]1CO)c1cnccn1	5	-1	11	-2	·	·
CCOC(=O)C1CCCN(C2=C(NS(=O)(=O)c3ccc(Br)cc3)C(=O)c3ccccc3C2=O)C1 (configuration not stated)	2	52*	-2	9	-7	-20%
CN1CCN(C(c2ccc(Br)cc2)c2cc(Cl)c3cccnc3c2O)CC1 (configuration not stated)	-1	84*	0	4	-8	2.8µM*
CC1CCN(CC(=O)Nc2ccc(N3CCCCCC3)cc2)CC1	1	53*	-4	-1	-7	12µM*
COCCNC(=O)C[C@@H]1CC[C@@H]2[C@H](COC[C@@H](O)CN2S(=O)(=O)c2ccccc2C)O1	0	-1	3	-9	·	·
C[C@@H]1CN([C@H](C)CO)C(=O)Cc2cc(NC(=O)NC3CCCCC3)ccc2O[C@@H]1CN(C)Cc1ccc(C(=O)O)cc1	7	-3	-4	1	·	·
Oc1ccccc1C=NCCCCCCN=Cc1ccccc1O	1	39*	-1	3	-6	-13%
Cc1ccc(S(=O)(=O)N[C@@H]2C=C[C@H](CC(=O)NCc3ccccc3F)O[C@@H]2CO)cc1	-4	3	0	-8	·	·
CCC(=O)N(C)C[C@H]1Oc2cc(C#Cc3ccncc3)ccc2S(=O)(=O)N([C@@H](C)CO)C[C@@H]1C	8	?	-8	-6	·	-18%
Cc1ccc(S(=O)(=O)Nc2ccc3c(c2)CC(=O)N([C@H](C)CO)C[C@H](C)[C@H](CN(C)CC2CC2)O3)cc1	-4	0	4	-1	·	·
CO[C@@H]1CN(C)C(=O)c2ccc(NC(C)=O)cc2OC[C@H](C)N(C(=O)Cc2ccccn2)C[C@@H]1C	2	-4	-12	3	·	·
Cc1cc(/C=N/n2c(COc3ccccc3C)nc3ccccc3c2=O)c(O)c([N+](=O)[O-])c1	-3	32*	-2	-2	-4	4%
Cc1ncc(CO)c(/C=N/NC(=S)Nc2ccc(Cl)c(Cl)c2)c1O	0	30*	4	-3	-5	13µM*
